{"data": "Measurements from different studies", "organism": "Escherichia coli"}
{"SMILES": "O=C(O)c1cn(C2CC2)c2cc(N3CCNCC3)c(F)cc2c1=O", "assay": "microbial killing", "endpoint": "MBC", "value": "19 µM"}
{"SMILES": "COC(=O)c1cc(-c2cccc(NC(=O)Nc3cc(Cl)ccc3Cl)c2)on1", "assay": "microbial growth, broth dilution", "test system": "ATCC25922", "endpoint": "MIC", "value": "> 64 µg/mL"}
{"SMILES": "C[C@H]1NCc2cc(-c3ccc4c(=O)c(C(=O)O)cn(C5CC5)c4c3OC(F)F)ccc21", "assay": "microbial growth, broth dilution", "endpoint": "MIC90", "value": "0.25 µg/mL"}
{"SMILES": "Cc1cc(/C=C2\\Sc3ccccc3N2CCCN2CCC(C)CC2)c2ccccc2[n+]1C.[I-]", "assay": "microbial growth, broth dilution", "test system": "ATCCBAA2469", "endpoint": "MIC", "value": "1 µg/mL"}
{"SMILES": "CC(C)CCCCCCCCCCCCCCc1cc(O)cc(O)c1", "assay": "microbial growth", "endpoint": "IC50", "value": "47.3 µM"}
{"SMILES": "O=C(N[C@H](CO)[C@H](O)c1ccc([N+](=O)[O-])cc1)C(Cl)Cl", "assay": "microbial growth", "endpoint": "MIC90", "value": "15.6 µg/mL"}
{"SMILES": "COC(=O)c1cc(-c2ccc(NC(=O)Nc3ccc(Cl)c(Cl)c3)cc2)on1", "assay": "microbial growth, broth dilution", "test system": "ATCC25922", "endpoint": "MIC", "value": "> 64 µg/mL"}
{"SMILES": "CC(C)CCCCCCCCCCCCc1cc(O)cc(O)c1", "assay": "microbial growth", "endpoint": "IC50", "value": "78.1 µM"}
{"SMILES": "CC1(C)S[C@@H]2[C@H](NC(=O)[C@H](N)c3ccccc3)C(=O)N2[C@H]1C(=O)O", "assay": "microbial growth, well diffusion", "test system": "ATCC35218", "conditions": "60000 µg/mL", "endpoint": "inhibition zone", "value": "15 mm"}
{"SMILES": "O=C(Nc1cccc(-c2cc(C(=O)O)no2)c1)Nc1ccc(Cl)c(Cl)c1", "assay": "microbial growth, broth dilution", "test system": "ATCC25922", "endpoint": "MIC", "value": "> 64 µg/mL"}
{"SMILES": "Oc1cccc2cccnc12", "assay": "microbial growth, broth dilution", "test system": "ATCC25922", "endpoint": "IC50", "value": "49.5 µg/mL"}
{"SMILES": "COC(=O)c1cc(-c2cccc(NC(=S)Nc3ccc(F)cc3F)c2)on1", "assay": "microbial growth, broth dilution", "test system": "ATCC25922", "endpoint": "MIC", "value": "> 64 µg/mL"}
{"SMILES": "COc1c(N2C[C@@H]3CCCN[C@@H]3C2)c(F)cc2c(=O)c(C(=O)O)cn(C3CC3)c12", "assay": "microbial growth", "endpoint": "MIC90", "value": "0.06 µg/mL"}
{"SMILES": "CCCCCCCCCCCCCCCCCCCCc1cc(O)cc(O)c1", "assay": "microbial growth", "endpoint": "IC50", "value": "> 200 µM"}
